Reference: ChEMBL document CHEMBL4184227, “Surrogating and redirection of pyrazolo[1,5-a]pyrimidin-7(4H)-one core, a novel class of potent and selective DPP-4 inhibitors” (Bioorg Med Chem, 2018)

Columns and labels:
[1] = target: Dipeptidyl peptidase 9 (Homo sapiens, UniProt Q86TI2); assay: Inhibition of recombinant human DPP9 using H-Gly-Pro-AMC as substrate measured after 10 mins by fluorescence assay
Outline: (§1)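 Recombinant human DPP-8 or DPP-9 in 100 mM Tris-HCl, 100 mM NaCl, pH 7.8 was combined with inhibitor and H-Gly-Pro-AMC substrate (303 final). The mixture was incubated at 37 °C for 10 min, then fluorescence was read at ex 380/em 460 nm; values are means of three experiments.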

[2] = target: Dipeptidyl peptidase 8 (Homo sapiens, UniProt Q6V1X1); assay: Inhibition of recombinant human DPP8 using H-Gly-Pro-AMC as substrate measured after 10 mins by fluorescence assay; outline: as §1
Dipeptidyl peptidase 8, sequence (Q6V1X1 whole entry): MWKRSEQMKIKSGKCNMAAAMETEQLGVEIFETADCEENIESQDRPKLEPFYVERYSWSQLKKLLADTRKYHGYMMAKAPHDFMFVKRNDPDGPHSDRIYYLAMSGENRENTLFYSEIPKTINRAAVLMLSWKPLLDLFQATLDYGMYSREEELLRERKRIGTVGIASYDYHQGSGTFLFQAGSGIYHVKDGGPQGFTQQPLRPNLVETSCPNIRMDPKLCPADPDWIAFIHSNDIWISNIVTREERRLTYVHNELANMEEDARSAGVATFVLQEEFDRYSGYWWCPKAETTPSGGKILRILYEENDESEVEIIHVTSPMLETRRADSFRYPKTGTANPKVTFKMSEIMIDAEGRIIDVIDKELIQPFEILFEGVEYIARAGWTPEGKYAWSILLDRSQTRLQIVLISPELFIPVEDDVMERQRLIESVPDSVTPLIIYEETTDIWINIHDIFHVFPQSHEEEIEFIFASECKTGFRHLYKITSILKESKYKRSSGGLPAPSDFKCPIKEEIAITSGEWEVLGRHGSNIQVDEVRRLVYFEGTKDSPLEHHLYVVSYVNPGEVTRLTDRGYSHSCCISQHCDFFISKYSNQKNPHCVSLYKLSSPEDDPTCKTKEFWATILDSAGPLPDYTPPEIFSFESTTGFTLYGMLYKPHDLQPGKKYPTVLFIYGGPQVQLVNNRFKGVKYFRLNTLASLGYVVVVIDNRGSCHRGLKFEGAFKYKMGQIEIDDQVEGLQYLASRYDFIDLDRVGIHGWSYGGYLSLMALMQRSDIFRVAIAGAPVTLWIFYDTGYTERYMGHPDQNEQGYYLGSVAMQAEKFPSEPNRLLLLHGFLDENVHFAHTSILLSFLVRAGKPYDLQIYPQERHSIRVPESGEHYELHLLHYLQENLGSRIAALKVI

[3] = test system: HepG2; assay: Cytotoxicity against human HepG2 cells assessed as reduction in cell viability after 48 hrs by MTT assay; format: cell-based; details: hepg2, 48 h
Outline: (§2)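 HepG2 cells in DMEM were exposed to compound in DMSO at 1–100 μM final, or DMSO alone as negative control, for 48 h. MTT (5 mg/ml, 20 µL) was then added for 6 h, the supernatant removed and the formazan dissolved in DMSO. Absorbance was read at 490 nm; viability is expressed versus control; mean ± SD, n=3.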

[4] = test system: HepG2; assay: Cytotoxicity against human HepG2 cells assessed as reduction in cell viability at 100 uM after 48 hrs by MTT assay; format: cell-based; details: hepg2, 48 h; outline: as §2
[5] = Cytotoxicity against human HepG2 cells assessed as cell viability at 100 uM after 48 hrs by MTT assay relative to control; format: cell-based; details: read-out: Activity; outline: as §2
[6] = species: Mus musculus; assay: animal or person; details: C57BL/6, ip, read-out: MED
[7] = test system: Mus musculus; assay: Antidiabetic activity in ip dosed C57BL/6 mouse as reduction in blood glucose level administered as single dose pretreated for 30 mins followed by dextrose-challenge measured up to 2 hrs by IPGTT; format: functional, organism-based
Outline: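 Diabetic male mice (strain given as C57BL/6 and as BALB/c) received a single intraperitoneal dose of 1, 5 or 10 mg/kg, or saline as control, 30 min before an injected dextrose challenge (2 g/kg). Blood glucose was read at 0, 0.5, 1, 1.5 and 2 h, and glucose AUC was computed over 0–120 min; mean ± SD, n = 4.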

Dipeptidyl peptidase 9, sequence (Q86TI2 whole entry): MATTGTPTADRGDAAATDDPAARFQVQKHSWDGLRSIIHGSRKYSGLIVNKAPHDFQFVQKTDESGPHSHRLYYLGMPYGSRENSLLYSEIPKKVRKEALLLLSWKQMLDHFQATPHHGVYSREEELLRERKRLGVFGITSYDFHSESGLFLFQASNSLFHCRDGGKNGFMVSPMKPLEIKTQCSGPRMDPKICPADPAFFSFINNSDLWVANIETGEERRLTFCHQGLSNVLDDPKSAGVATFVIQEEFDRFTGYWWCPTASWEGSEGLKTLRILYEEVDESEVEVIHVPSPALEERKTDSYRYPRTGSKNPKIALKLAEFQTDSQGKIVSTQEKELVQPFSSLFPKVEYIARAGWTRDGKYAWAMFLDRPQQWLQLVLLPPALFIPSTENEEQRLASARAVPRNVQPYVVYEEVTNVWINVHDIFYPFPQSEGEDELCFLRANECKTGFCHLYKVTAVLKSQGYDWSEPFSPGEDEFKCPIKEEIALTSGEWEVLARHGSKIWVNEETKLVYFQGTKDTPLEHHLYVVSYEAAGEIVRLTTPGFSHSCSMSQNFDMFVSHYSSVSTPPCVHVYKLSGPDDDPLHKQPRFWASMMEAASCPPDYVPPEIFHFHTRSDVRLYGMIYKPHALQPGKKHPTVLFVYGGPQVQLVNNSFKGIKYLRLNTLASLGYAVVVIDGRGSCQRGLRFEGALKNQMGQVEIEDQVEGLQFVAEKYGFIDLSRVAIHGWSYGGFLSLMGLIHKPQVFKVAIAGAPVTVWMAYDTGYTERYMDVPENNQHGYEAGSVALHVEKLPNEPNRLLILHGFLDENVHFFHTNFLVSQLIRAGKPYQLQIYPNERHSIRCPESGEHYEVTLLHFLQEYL

Compound | IC50 [1] [µM] | IC50 [2] [µM] | Activity [3] | Activity [4] | viability at 48 h, 100 µM [5] [%] | minimal effective dose [6] [mg/kg] | Activity [7]
N#Cc1ccccc1Cc1c(Cl)nc2ccnn2c1N1CCC[C@@H](N)C1 | > 100 | > 100 | Dose-dependent effect | Toxic | – | – | –
Cc1ccc(Cn2c(N3CCNCC3)cc(=O)n3nccc23)cc1 | > 100 | > 100 | – | – | – | – | –
N#Cc1ccccc1Cn1c(N2CCNCC2)cc(=O)n2nccc12 | > 100 | > 100 | Dose-dependent effect | – | > 60 | 1 | Dose-dependent effect

Further lines, with some results ahead:

IC50 [1] [µM] | IC50 [2] [µM] | Compound | Activity [3] | Activity [4] | viability at 48 h, 100 µM [5] [%] | minimal effective dose [6] [mg/kg] | Activity [7]
> 100 | > 100 | O=c1cc(N2CCNCC2)n(Cc2ccccc2[N+](=O)[O-])c2ccnn12 | – | – | – | – | –
> 100 | > 100 | O=c1cc(N2CCNCC2)n(Cc2ccccc2)c2ccnn12 | – | – | – | – | –
> 100 | > 100 | N#Cc1ccccc1Cn1c(N2CCC[C@@H](N)C2)cc(=O)n2nccc12 | – | – | – | – | –
> 100 | > 100 | Cc1ccc(Cn2c(N3CCC[C@@H](N)C3)cc(=O)n3nccc23)cc1 | – | – | – | – | –
